Data on nine compounds can be found in ChEMBL document CHEMBL2380254, “Optimization of tocotrienols as antiproliferative and antimigratory leads” (Eur J Med Chem, 2013).

Holding throughout (assay type): functional
One assay relates to UACC-257. Briefly: Growth inhibition of human UACC257 cells assessed as cell growth at 10 uM after 48 hrs by sulforhodamine B assay. The note with it: UACC-257, 48 h, read-out: Activity. Summed up:
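Single-dose NCI-60 test at 10 µM. Cells were grown in RPMI 1640 with 5% FBS and 2 mM L-glutamine, preincubated 24 h, with T0 plates TCA-fixed. Exposure was 48 h at 37 °C, 5% CO2. Cells were fixed with cold TCA (final 10%, 4 °C, 60 min), stained with SRB and read at 515 nm. Percent growth was taken relative to T0 and untreated control; negative values denote cell kill.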
(The SRB assay estimates cell density from bound dye.)

The subject of the next assay is HCT-116. Briefly: Growth inhibition of human HCT116 cells assessed as cell growth at 10 uM after 48 hrs by sulforhodamine B assay. The note with it: HCT-116, 48 h, read-out: Activity. Summed up: (§1)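 NCI-60 single-dose screen at 10 µM: cells in RPMI 1640 with 5% FBS, preincubated 24 h, then exposed 48 h at 37 °C. TCA fixation (16% final for suspension cells), SRB staining, absorbance 515 nm. Percent growth relative to time-zero and untreated control plates; negative values indicate cell kill.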

The subject of a further assay is HOP-92. Briefly: Growth inhibition of human HOP92 cells assessed as cell growth at 10 uM after 48 hrs by sulforhodamine B assay. The note with it: HOP-92, 48 h, read-out: Activity. The method in brief: as §1
A further assay has as its system NCI-H226. Kind of assay: Growth inhibition of human NCI-H226 cells assessed as cell growth at 10 uM after 48 hrs by sulforhodamine B assay. The note with it: NCI-H226, 48 h, read-out: Activity. The method in brief: (§2)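 Single-dose NCI-60 screen: adherent cells in RPMI 1640 with 5% FBS were exposed to 10 µM for 48 h at 37 °C after a 24 h preincubation. They were fixed in situ with cold TCA (10% final), stained with 0.4% SRB in 1% acetic acid, solubilized in 10 mM Tris base, and read at 515 nm. Percent growth was taken relative to time-zero and control plates.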

For a further assay, the system named is RPMI-8226. Briefly: Growth inhibition of human RPMI8226 cells assessed as cell growth at 10 uM after 48 hrs by sulforhodamine B assay. The note with it: RPMI-8226, 48 h, read-out: Activity. The method in brief: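 Single 10 µM dose applied to suspension cells in RPMI 1640 with 5% FBS and 2 mM L-glutamine for 48 h at 37 °C. Settled cells were fixed with 80% TCA (16% final), stained with SRB, and read at 515 nm. Percent growth was calculated against time-zero and untreated control optical densities.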

Another assay has as its system M14. Briefly: Growth inhibition of human M14 cells assessed as cell growth at 10 uM after 48 hrs by sulforhodamine B assay. The note with it: M14, 48 h, read-out: Activity. Summed up:
as §1

Assay [1] is described as follows: Growth inhibition of human NCI-ADR-RES cells assessed as cell growth at 10 uM after 48 hrs by sulforhodamine B assay. The note with it: read-out: Activity. The method in brief:
as §2

The test system of a further assay is NCI-H23. Briefly: Growth inhibition of human NCI-H23 cells assessed as cell growth at 10 uM after 48 hrs by sulforhodamine B assay. The note with it: NCI-H23, 48 h, read-out: Activity. The method in brief: as §2
The subject of another assay is SR. Briefly: Growth inhibition of human SR cells assessed as cell growth at 10 uM after 48 hrs by sulforhodamine B assay. The note with it: read-out: Activity. Summed up:
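Suspension line in RPMI 1640 with 5% FBS, single 10 µM dose for 48 h. Settled cells were fixed with TCA (final 16%), then SRB-stained and read at 515 nm. Percent growth was taken versus T0 and control; negative values denote cytotoxicity.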

For another assay, the system named is NCI-H522. Briefly: Growth inhibition of human NCI-H522 cells assessed as cell growth at 10 uM after 48 hrs by sulforhodamine B assay. The note with it: NCI-H522, 48 h, read-out: Activity. The method in brief: as §2

For the compound `CC(C)=CCC/C(C)=C/CC/C(C)=C/CC[C@]1(C)CCc2c3c(c(C)c(C)c2O1)OCN(CCCCCCCCCCO)C3`, the growth at 10 µM worked out at 102% in the assay on UACC-257; 78.4% in the assay on HCT-116; 93.7% in the assay on HOP-92; 92.6% with NCI-H226; 78.8% in the assay with RPMI-8226; 101% in the assay with M14. Moreover, the growth at 10 µM in assay [1] was found to be 99.2%; with NCI-H23 it was 90.9%; in the assay on SR it was 51.9%.
As to `COc1ccc(CCN2COc3c(C)c(C)c4c(c3C2)CC[C@@](C)(CC/C=C(\C)CC/C=C(\C)CCC=C(C)C)O4)cc1OC`, the growth at 10 µM amounted to 105% with UACC-257; 91.9% in the assay with HCT-116; 106% in the assay on HOP-92; 97% in the assay on NCI-H226; 64.6% in the assay with RPMI-8226; 101% in the assay on M14. The growth at 10 µM in the assay with NCI-H522 came to 98.6%; in assay [1], 101%; with NCI-H23, 102%; with SR, 54.6%.
On to `COc1ccc(CCNCc2c(O)c(C)c(C)c3c2CC[C@@](C)(CC/C=C(\C)CC/C=C(\C)CCC=C(C)C)O3)cc1OC`, for which the growth at 10 µM in the assay on UACC-257 turned out to be 107%; with HCT-116, 47.1%; with HOP-92, 104%; with NCI-H226, 106%; in the assay on M14, 90.4%; with NCI-H522 it was 96.2%. Besides, the growth at 10 µM in [1] is 91.4%; in the assay with NCI-H23, 84.9%; in the assay with SR it was 7.87%.
Turning to `CC(C)=CCC/C(C)=C/CC/C(C)=C/CC[C@]1(C)CCc2cc(O)c(C)c(C)c2O1` [GAMMA-TOCOTRIENOL], the growth at 10 µM in the assay with UACC-257 was found to be 123%; with HCT-116, 109%; with HOP-92, 92%; with NCI-H226, 90.8%; with RPMI-8226 it was 78%; with M14, 109%. In addition, the growth at 10 µM in the assay on NCI-H522 came to 68.8%; in [1], 96.9%; in the assay with NCI-H23, 92.8%; with SR, 85.5%.
Turning to `CC(C)=CCC/C(C)=C/CC/C(C)=C/CC[C@]1(C)CCc2c(CNCCc3ccc(O)cc3)c(O)c(C)c(C)c2O1`, the growth at 10 µM is 102% in the assay with UACC-257; 61.4% with HCT-116; 94.6% in the assay on HOP-92; 105% in the assay with NCI-H226; 102% with M14; 105% with NCI-H522. For the same compound, the growth at 10 µM in assay [1] turned out to be 95%; in the assay on NCI-H23, 91.5%; with SR, 18.5%.
Take `CC(C)=CCC/C(C)=C/CC/C(C)=C/CC[C@]1(C)CCc2c3c(cc(C)c2O1)OCN(CCCCCCCCCCCCO)C3`: the growth at 10 µM in the assay on UACC-257 was 64.3%; with HCT-116, 51.6%; in the assay on NCI-H226 it was 80.6%; with RPMI-8226, 15.8%; in the assay with M14 it was 90.9%; in the assay with NCI-H522 it was 36.7%. Further, the growth at 10 µM is 79.9% in assay [1], 77.3% in the assay on NCI-H23 and -19.6% in the assay on SR.
In the case of `CC(C)=CCC/C(C)=C/CC/C(C)=C/CC[C@]1(C)CCc2c3c(cc(C)c2O1)OCN(CCCCCCCCCCO)C3`, the growth at 10 µM with UACC-257 was found to be 81.4%; with HCT-116, 65.6%; with NCI-H226 it was 89.8%; in the assay on RPMI-8226, 63.2%; in the assay on M14, 94.9%; in the assay on NCI-H522, 86%. Moreover, the values for the growth at 10 µM (in [1]; in the assay on NCI-H23; with SR) were 99.9%, 90.8% and 3.3%, respectively.
As to `CC(C)=CCC/C(C)=C/CC/C(C)=C/CC[C@]1(C)CCc2c3c(c(C)c(C)c2O1)OCN(CCCCCCCCCCCCO)C3`, the growth at 10 µM is 104% in the assay with UACC-257; 102% in the assay with HCT-116; 107% in the assay with HOP-92; 93.3% in the assay on NCI-H226; 87% in the assay on RPMI-8226; 113% in the assay with M14. Moreover, the growth at 10 µM in the assay with NCI-H522 came out at 69.5%; in assay [1] it was 97.9%; in the assay with NCI-H23, 104%; with SR it was 67.2%.
As for `CC(C)=CCC/C(C)=C/CC/C(C)=C/CC[C@]1(C)CCc2c3c(c(C)c(C)c2O1)OCN(CCc1ccc(O)cc1)C3`, the growth at 10 µM with UACC-257 amounted to 93.6%; in the assay on HCT-116 it was 37.7%; with HOP-92, 87.9%; in the assay with NCI-H226 it was 111%; in the assay with M14, 97.6%; in the assay on NCI-H522, 90%. Besides, the growth at 10 µM in [1] turned out to be 83.6%; in the assay on NCI-H23 it was 88.2%; in the assay on SR it was 16.3%.
